From ChEMBL document CHEMBL4732250, “Investigations on substituted (2-aminothiazol-5-yl)(imidazo[1,2-a]pyridin-3-yl)methanones for the treatment of Alzheimer's disease” (Bioorg Med Chem, 2021)

Tests used:
[1] = tested on: Rattus norvegicus; assay: Antiinflammatory activity in Sprague-Dawley rat acute model of carrageenan-induced paw edema assessed as inhibition of rat paw edema at 50 mg/kg, po pre treated for 1 hr followed by carrageenan-stimulation and measured after 3 hrs by plethysmometeric method relative to control; type: functional; settings: time 4 hrs
How it was run: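 SD rats of either sex, 150–200 g, n = 6, dosed orally in 0.2% agar suspension. After 1 h, 0.1 mL 1% carrageenan in saline injected into the left hind sub-plantar paw. Paw volume measured by mercury plethysmometer before and 3 h after injection. % edema inhibition calculated. Mean ± SEM.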

[2] = tested on: Rattus norvegicus; assay: Antiinflammatory activity in Sprague-Dawley rat acute model of carrageenan-induced paw edema assessed as inhibition of rat paw edema at 50 mg/kg, po pre treated for 1 hr followed by carrageenan-stimulation and measured after 3 hrs by plethysmometeric method relative to control
[3] = tested on: Rattus norvegicus; assay: Antiinflammatory activity in Sprague-Dawley rat chronic model of formalin-induced paw edema assessed as inhibition of rat paw edema at 50 mg/kg, po pre treated for 1 hr followed by formalin-stimulation and measured after 5 days by plethysmometeric method relative to control; type: functional; settings: 120 h, time 5 day
How it was run: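 Chronic paw edema. Oral pre-dose in 0.2% agar; after 1 h, 0.1 mL 2% formalin in saline injected into the left hind sub-plantar paw, repeated on 5 consecutive days. Paw volume by plethysmometer. % inhibition of edema size relative to disease control, days 1–5. n = 6, mean ± SEM, one-way ANOVA with Tukey's test.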

Row | Structure (SMILES) | inhibition in vivo at 50 mg/kg [1] [%] | inhibition in vivo at 50 mg/kg [2] [%] | inhibition in vivo at 50 mg/kg [3] [%]
1 | Nc1ncc(C(=O)c2cnc3ccccn23)s1 | 33 | – | –
2 | Cc1ccn2c(C(=O)c3cnc4ccccn34)cnc2c1 | – | 67 | 61
3 | CN(C)c1nc(N)sc1C(=O)c1cnc2ccccn12 | 32 | – | –
4 | Cc1ccn2c(C(=O)c3sc(N)nc3C)cnc2c1 | 66 | – | –
5 | Cc1ccc2ncc(C(=O)c3sc(N)nc3C)n2c1 | 33 | – | –
6 | Cc1nc(N)sc1C(=O)c1cnc2c(C)cccn12 | 45 | – | –
7 | Cc1cccn2c(C(=O)c3cnc(N)s3)cnc12 | 31 | – | –
8 | Cc1ccc2ncc(C(=O)c3cnc(N)s3)n2c1 | 53 | – | –
9 | Cc1ccc2ncc(C(=O)c3sc(N)nc3-c3ccccc3)n2c1 | 77 | – | –
